From ChEMBL document CHEMBL5260844, “Optimization of PDE3A Modulators for SLFN12-Dependent Cancer Cell Killing” (ACS Med Chem Lett, 2019)
Converted amounts (≈) assume the structure as drawn. Counter-ions that a name gives are not always drawn. Values belong to the compound of their own block, whether it stands above or below them. The source made the active and inactive calls. The calls are words filed in the database; no cut-off is given here.

Assays:
[1] = tested on: HCT-116; test: Cytotoxicity against human HCT-116 cells assessed as cell growth inhibition upto 10 uM measured after 48 hrs by […] reagent based assay; format: functional
In short: (§1)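 Counterscreen viability assay in HCT116 colorectal cancer cells and IMR90 normal lung fibroblasts, run alongside DNMDP-sensitive lines.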

[2] = Inhibition of PDE in human HeLa cells; format: cell-based
[3] = tested on: IMR-90; test: Cytotoxicity against human IMR-90 cells assessed as cell growth inhibition upto 10 uM measured after 48 hrs by […] reagent based assay; format: functional; in short: as §1
[4] = Permeability across basolateral to apical side in human Caco-2 cells; format: ADME, cell-based; settings: read-out: permeability
In short: (§2)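 Caco2 monolayer permeability measured in the apical-to-basolateral and basolateral-to-apical directions, in nm/s. Efflux ratio calculated as B-A over A-B.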

[5] = Toxicity in NMRI nude mouse assessed as tolerance at 50 mg/kg, po administered once daily for 44 days; format: organism-based; settings: in vivo, 1056 h, time 44 day
In short: (§3)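 Female NMRI nude mice carrying subcutaneous SK-MEL-3 xenografts, given the compound orally at 10 or 20 mg/kg twice daily, or 50 mg/kg once daily. Tolerance judged by body weight loss (>10% critical) and toxicities.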

[6] = target: cGMP-specific 3',5'-cyclic phosphodiesterase (Homo sapiens) (UniProt O76074); test: Inhibition of PDE5 (unknown origin) by 3H-cAMP scintillation proximity assay
[7] = tested on: SK-MEL3; test: Antitumor activity against human SK-MEL3 cells xenografted in NMRI nude mouse assessed as tumor weight by measuring tumor to control ratio at 50 mg/kg, po administered once daily for 44 days; format: functional; settings: time 44 day
In short: (§4)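 SK-MEL-3 melanoma cells inoculated subcutaneously into female NMRI nude mice. Oral dosing at 10 or 20 mg/kg twice daily, or 50 mg/kg once daily, with vehicle controls. Tumor area and tumor weight expressed relative to vehicle as T/C_rel.area and T/C_weight.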

[8] = tested on: SK-MEL3; test: Antitumor activity against human SK-MEL3 cells xenografted in NMRI nude mouse assessed as tumor growth inhibition by measuring tumor to control ratio at 50 mg/kg, po administered once daily for 44 days; format: functional; settings: time 44 day; in short: as §4
[9] = Selectivity ratio, ratio of IC50 for human PDE3A to EC50 for cytotoxicity against human HeLa cells
[10] = Toxicity in NMRI nude mouse assessed as tolerance at 10 mg/kg, po administered twice daily for 44 days; format: organism-based; settings: in vivo, 1056 h, time 44 day; in short: as §3
[11] = target: cGMP-inhibited 3',5'-cyclic phosphodiesterase 3A (Homo sapiens, UniProt Q14432); test: Inhibition of human N-terminal His-GST-tagged recombinant PDE3A (669-end residues) using fluorescent labelled cAMP as substrate
[12] = Efflux ratio of permeability in human Caco-2 cells; format: ADME, cell-based; in short: as §2
[13] = organism: Homo sapiens; test: Inhibition of PDE1 (unknown origin) by 3H-cAMP scintillation proximity assay
[14] = tested on: A549; test: Cytotoxicity against human A549 cells assessed as cell growth inhibition upto 10 uM measured after 3 days by […] reagent based assay; settings: time 72.0 hrs
[15] = target: 3',5'-cyclic-AMP phosphodiesterase 4B (Homo sapiens) (UniProt Q07343); test: Inhibition of PDE4B (unknown origin) by 3H-cAMP scintillation proximity assay
[16] = target: cGMP-dependent 3',5'-cyclic phosphodiesterase (Homo sapiens) (UniProt O00408); test: Inhibition of PDE2A (unknown origin) by 3H-cAMP scintillation proximity assay
[17] = tested on: SK-MEL3; test: Antitumor activity against human SK-MEL3 cells xenografted in NMRI nude mouse assessed as tumor growth inhibition at 10 mg/kg, po administered twice daily for 44 days; format: functional, organism-based; settings: time 44.0 day; in short: as §4
[18] = target: Phosphodiesterase 6 (Homo sapiens) (UniProt Q13956+P18545+P35913+O43924+P16499+P51160); test: Inhibition of PDE6 (unknown origin) by 3H-cAMP scintillation proximity assay; format: protein assay
[19] = Solubility of the compound; format: physicochemical
[20] = target: High affinity cAMP-specific and IBMX-insensitive 3',5'-cyclic phosphodiesterase 8A (Homo sapiens) (UniProt O60658); test: Inhibition of PDE8A (unknown origin) by 3H-cAMP scintillation proximity assay
[21] = target: Ribonuclease SLFN12 (Homo sapiens) (UniProt Q8IYM2); test: Stabilization of PDE3A/V5-epitope tagged SLFN12 interaction in human HeLa cells at 10 uM incubated for 8 hrs by immunoblotting analysis; format: cell-based
In short: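 HeLa cells transfected with a plasmid expressing V5-tagged SLFN12, then exposed to 10 µM compound for 8 h. Lysates immunoprecipitated with anti-PDE3A antibody for endogenous PDE3A. Co-precipitated SLFN12-V5 detected by immunoblot with anti-V5 antibody.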

[22] = target: Cytochrome P450 2D6 (Homo sapiens, UniProt P10635); test: Inhibition of CYP2D6 (unknown origin); format: ADME
In short: (§5)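 CYP450 inhibition panel covering CYP1A2, 2C8, 2C9, 2D6 and 3A4, with compound tested at high concentrations.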

[23] = Selectivity ratio, ratio of IC50 for human PDE3B to EC50 for cytotoxicity against human HeLa cells
[24] = tested on: HeLa; test: Cytotoxicity against human HeLa cells assessed as cell growth inhibition measured after 48 hrs by […] reagent based assay; format: functional
[25] = Toxicity in NMRI nude mouse assessed as tolerance at 20 mg/kg, po administered twice daily for 44 days; format: organism-based; settings: in vivo, 1056 h, time 44 day; in short: as §3
[26] = tested on: SK-MEL3; test: Antitumor activity against human SK-MEL3 cells xenografted in NMRI nude mouse assessed as tumor growth inhibition at 50 mg/kg, po administered once daily for 44 days; format: functional, organism-based; settings: time 44.0 day; in short: as §4
[27] = tested on: SK-MEL3; test: Antitumor activity against human SK-MEL3 cells xenografted in NMRI nude mouse assessed as tumor growth inhibition at 20 mg/kg, po administered twice daily for 44 days; format: functional, organism-based; settings: time 44.0 day; in short: as §4
[28] = target: Cytochrome P450 3A4 (Homo sapiens, UniProt P08684); test: Inhibition of CYP3A4 (unknown origin); format: ADME; in short: as §5
[29] = target: High affinity cGMP-specific 3',5'-cyclic phosphodiesterase 9A (Homo sapiens) (UniProt O76083); test: Inhibition of PDE9A (unknown origin) by 3H-cAMP scintillation proximity assay
[30] = target: 3',5'-cyclic-AMP phosphodiesterase 7B (Homo sapiens) (UniProt Q9NP56); test: Inhibition of PDE7B (unknown origin) by 3H-cAMP scintillation proximity assay
[31] = target: Cytochrome P450 2C9 (Homo sapiens, UniProt P11712); test: Inhibition of CYP2C9 (unknown origin); format: ADME; in short: as §5
[32] = target: Voltage-gated inwardly rectifying potassium channel KCNH2 (Homo sapiens, UniProt Q12809); test: Binding affinity to hERG (unknown origin); format: toxicity
[33] = target: Cytochrome P450 1A2 (Homo sapiens, UniProt P05177); test: Inhibition of CYP1A2 (unknown origin); format: ADME; in short: as §5
[34] = Permeability across apical to basolateral side in human Caco-2 cells; format: ADME, cell-based; settings: read-out: permeability; in short: as §2
[35] = tested on: SK-MEL3; test: Cytotoxicity against human SK-MEL3 cells assessed as cell growth inhibition upto 10 uM measured after 48 hrs by […] reagent based assay; format: functional; settings: SK-MEL3, 48 h
[36] = target: Cytochrome P450 2C8 (Homo sapiens, UniProt P10632); test: Inhibition of CYP2C8 (unknown origin); format: ADME; in short: as §5
Chain of Cytochrome P450 2C8 (P10632 whole entry): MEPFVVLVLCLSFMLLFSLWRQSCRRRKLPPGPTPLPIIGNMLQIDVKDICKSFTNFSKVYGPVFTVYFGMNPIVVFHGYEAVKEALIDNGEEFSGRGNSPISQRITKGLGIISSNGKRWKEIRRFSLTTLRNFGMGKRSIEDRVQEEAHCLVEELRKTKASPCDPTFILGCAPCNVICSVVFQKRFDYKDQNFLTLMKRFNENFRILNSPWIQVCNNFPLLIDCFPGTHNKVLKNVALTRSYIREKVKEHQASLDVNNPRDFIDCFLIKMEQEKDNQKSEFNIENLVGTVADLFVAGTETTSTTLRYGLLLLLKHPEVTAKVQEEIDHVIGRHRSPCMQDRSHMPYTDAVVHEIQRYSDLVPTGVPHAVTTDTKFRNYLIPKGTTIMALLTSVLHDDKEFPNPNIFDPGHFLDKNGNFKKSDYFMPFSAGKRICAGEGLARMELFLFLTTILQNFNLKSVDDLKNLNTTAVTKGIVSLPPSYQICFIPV

Chain of Cytochrome P450 2C9 (P11712 whole entry): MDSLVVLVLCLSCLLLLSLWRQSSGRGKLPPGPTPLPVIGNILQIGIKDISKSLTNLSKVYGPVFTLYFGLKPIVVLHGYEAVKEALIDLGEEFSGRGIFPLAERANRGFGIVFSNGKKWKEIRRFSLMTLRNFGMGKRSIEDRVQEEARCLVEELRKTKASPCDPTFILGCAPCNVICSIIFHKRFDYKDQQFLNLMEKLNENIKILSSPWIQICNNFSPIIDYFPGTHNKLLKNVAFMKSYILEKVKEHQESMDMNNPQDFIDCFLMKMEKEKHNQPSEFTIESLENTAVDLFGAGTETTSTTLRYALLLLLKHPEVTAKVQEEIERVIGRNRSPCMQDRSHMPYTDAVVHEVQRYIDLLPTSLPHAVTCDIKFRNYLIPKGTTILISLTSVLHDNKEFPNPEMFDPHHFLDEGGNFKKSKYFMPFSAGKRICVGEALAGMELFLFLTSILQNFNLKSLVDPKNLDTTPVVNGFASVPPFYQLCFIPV
Chain of High affinity cAMP-specific and IBMX-insensitive 3',5'-cyclic phosphodiesterase 8A (Homo sapiens) (O60658 whole entry): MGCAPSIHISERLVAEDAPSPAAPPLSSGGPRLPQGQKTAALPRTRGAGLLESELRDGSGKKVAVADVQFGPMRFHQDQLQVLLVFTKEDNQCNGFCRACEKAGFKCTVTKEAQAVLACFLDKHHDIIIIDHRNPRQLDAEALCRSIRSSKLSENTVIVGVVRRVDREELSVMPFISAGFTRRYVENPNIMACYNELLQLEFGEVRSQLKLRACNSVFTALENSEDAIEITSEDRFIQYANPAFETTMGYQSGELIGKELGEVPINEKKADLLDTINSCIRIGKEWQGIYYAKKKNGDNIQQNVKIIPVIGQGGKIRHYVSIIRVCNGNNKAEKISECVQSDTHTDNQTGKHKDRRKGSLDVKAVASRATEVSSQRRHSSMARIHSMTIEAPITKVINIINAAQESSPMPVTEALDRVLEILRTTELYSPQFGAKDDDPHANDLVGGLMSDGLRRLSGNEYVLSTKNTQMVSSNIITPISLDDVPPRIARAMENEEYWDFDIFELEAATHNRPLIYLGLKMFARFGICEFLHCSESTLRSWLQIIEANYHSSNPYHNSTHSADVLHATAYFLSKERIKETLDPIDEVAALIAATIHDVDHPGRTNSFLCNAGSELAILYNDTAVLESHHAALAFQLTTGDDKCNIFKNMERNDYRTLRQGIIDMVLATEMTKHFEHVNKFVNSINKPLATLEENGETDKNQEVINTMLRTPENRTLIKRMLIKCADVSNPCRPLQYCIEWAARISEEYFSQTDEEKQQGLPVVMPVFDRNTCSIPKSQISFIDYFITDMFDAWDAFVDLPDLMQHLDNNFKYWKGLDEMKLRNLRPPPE
Chain of 3',5'-cyclic-AMP phosphodiesterase 7B (Homo sapiens) (Q9NP56 whole entry): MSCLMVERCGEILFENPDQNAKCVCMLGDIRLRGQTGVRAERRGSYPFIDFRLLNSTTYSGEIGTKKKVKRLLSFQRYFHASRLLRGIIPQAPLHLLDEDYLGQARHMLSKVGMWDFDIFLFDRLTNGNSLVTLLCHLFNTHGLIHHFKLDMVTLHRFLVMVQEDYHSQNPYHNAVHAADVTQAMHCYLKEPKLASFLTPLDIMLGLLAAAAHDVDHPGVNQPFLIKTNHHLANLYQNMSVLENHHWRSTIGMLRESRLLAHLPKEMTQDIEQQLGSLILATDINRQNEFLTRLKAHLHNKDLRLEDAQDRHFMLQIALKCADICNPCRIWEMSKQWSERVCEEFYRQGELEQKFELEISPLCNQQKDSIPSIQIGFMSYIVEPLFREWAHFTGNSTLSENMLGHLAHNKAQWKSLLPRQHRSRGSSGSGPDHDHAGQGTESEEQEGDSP
Chain of Cytochrome P450 2D6 (P10635 whole entry): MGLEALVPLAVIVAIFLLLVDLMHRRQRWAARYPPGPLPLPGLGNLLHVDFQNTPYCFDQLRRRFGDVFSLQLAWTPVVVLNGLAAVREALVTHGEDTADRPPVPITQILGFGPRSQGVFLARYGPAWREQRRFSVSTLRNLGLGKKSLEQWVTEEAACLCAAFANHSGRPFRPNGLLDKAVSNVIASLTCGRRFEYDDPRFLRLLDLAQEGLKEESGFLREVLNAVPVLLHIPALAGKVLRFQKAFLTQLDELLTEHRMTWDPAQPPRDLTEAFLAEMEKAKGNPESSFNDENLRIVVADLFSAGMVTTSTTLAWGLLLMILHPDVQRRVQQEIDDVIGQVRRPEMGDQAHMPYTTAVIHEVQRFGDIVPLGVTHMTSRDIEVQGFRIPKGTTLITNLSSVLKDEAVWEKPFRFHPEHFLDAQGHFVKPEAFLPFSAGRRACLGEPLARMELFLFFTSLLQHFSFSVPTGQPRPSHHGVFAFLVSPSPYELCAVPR
Chain of Cytochrome P450 3A4 (P08684 whole entry): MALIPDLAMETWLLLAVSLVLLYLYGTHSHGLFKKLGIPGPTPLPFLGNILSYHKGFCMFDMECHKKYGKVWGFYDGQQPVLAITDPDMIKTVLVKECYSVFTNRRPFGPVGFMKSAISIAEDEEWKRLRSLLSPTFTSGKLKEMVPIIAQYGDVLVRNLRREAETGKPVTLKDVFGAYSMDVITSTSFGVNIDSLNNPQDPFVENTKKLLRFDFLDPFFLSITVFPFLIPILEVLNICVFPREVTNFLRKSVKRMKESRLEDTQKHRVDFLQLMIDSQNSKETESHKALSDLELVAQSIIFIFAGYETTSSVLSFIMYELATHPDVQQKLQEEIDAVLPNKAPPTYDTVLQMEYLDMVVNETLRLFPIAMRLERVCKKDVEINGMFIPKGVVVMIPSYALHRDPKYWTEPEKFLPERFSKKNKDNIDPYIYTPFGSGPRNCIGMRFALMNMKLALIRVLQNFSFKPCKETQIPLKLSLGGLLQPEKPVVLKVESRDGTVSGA
Chain of High affinity cGMP-specific 3',5'-cyclic phosphodiesterase 9A (Homo sapiens) (O76083 whole entry): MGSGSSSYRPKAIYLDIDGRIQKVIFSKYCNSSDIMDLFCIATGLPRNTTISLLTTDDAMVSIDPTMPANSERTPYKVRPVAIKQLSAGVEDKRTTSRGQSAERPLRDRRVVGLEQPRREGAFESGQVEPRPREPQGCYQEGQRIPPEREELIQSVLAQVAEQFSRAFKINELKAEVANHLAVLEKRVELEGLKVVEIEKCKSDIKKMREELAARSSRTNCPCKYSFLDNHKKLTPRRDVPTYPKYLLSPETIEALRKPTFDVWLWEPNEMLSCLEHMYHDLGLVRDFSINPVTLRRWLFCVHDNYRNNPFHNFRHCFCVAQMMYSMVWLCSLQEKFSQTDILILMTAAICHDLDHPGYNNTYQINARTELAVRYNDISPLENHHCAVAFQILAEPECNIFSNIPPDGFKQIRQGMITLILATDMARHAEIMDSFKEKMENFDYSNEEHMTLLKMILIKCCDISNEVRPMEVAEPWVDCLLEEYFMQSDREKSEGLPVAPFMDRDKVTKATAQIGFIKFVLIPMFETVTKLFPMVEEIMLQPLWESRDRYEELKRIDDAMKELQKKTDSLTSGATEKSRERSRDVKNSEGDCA
Chain of Ribonuclease SLFN12 (Homo sapiens) (Q8IYM2 whole entry): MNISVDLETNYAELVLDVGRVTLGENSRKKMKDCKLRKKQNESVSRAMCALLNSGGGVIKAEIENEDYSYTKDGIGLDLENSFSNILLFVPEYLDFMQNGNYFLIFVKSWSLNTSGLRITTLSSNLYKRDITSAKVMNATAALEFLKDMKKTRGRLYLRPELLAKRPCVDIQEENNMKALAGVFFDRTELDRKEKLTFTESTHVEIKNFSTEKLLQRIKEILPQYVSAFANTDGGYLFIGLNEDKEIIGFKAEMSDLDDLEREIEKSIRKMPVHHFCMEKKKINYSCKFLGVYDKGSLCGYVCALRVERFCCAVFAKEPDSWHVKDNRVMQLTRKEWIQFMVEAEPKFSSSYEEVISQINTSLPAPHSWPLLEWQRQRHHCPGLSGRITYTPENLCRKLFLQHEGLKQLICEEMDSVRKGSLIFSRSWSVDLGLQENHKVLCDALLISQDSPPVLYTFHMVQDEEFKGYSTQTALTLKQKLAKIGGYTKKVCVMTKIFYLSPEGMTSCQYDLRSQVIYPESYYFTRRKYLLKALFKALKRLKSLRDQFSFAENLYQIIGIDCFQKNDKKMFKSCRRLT
Chain of Cytochrome P450 1A2 (P05177 whole entry): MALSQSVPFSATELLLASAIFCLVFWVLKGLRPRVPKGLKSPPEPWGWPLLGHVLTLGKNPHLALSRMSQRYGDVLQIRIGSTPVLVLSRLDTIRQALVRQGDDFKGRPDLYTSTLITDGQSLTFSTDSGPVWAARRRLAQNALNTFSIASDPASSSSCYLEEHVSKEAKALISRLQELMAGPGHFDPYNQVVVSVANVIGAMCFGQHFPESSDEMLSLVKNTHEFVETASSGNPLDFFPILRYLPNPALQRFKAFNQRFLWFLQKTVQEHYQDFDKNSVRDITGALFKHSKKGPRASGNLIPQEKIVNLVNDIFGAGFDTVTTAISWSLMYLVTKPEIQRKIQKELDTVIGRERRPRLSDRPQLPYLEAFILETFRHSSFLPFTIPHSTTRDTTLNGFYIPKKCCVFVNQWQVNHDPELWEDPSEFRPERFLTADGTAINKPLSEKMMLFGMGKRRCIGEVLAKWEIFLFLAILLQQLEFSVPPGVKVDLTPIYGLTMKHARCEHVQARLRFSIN

IC50 [2]: 0.25 nM
Structure (SMILES): COc1cc2c(cc1OC)-c1c/c(=N\c3c(C)cc(C)cc3C)n(C)c(=O)n1CC2 [TREQUINSIN HYDROCHLORIDE]
Activity [1]: inactive | Activity [3]: inactive

Papp B→A [4]: 19.8 ×10⁻⁶ cm/s | inhibition [6]: inactive | IC50 [11]: 10 nM | efflux ratio [12]: 0.71 | inhibition [13]: inactive | inhibition [15]: inactive | inhibition [16]: inactive | inhibition [18]: inactive | solubility [19]: 1000 µM (≈ 291 µg/mL) | inhibition [20]: inactive | Activity [21]: Active | inhibition (INH) [22]: Not Active | inhibition (INH) [28]: Not Active | inhibition [29]: inactive | inhibition [30]: inactive | inhibition (INH) [31]: Not Active | inhibition (INH) [33]: Not Active | Papp A→B [34]: 27.9 ×10⁻⁶ cm/s | inhibition (INH) [36]: Not Active
Structure (SMILES): C[C@@H]1CC(=O)NN=C1c1ccc(N2CCOCC2)c(F)c1
Activity [5]: Non-Toxic | T/C [7]: 0.16 | T/C [8]: 0.09 | Ratio IC50/EC50 [9]: 2.4 | Activity [1]: inactive | Activity [10]: Non-Toxic | Activity [14]: inactive | TGI [17]: Active | Ratio IC50/EC50 [23]: 2.4 | EC50 [24]: 1.6 nM | Activity [25]: Non-Toxic | TGI [26]: Active | TGI [27]: Active | Activity [3]: inactive | Activity [32]: Not Active | EC50 [35]: 1.3 nM
